Consider 27 molecules from ChEMBL document CHEMBL4138099, “Design, synthesis and biological evaluation of uncharged catechol derivatives as selective inhibitors of PTP1B” (Eur J Med Chem, 2017).

The target in experiment [1] is T1, Tyrosine-protein phosphatase non-receptor type 1 (Homo sapiens, UniProt P18031).
T1 sequence (P18031 whole entry): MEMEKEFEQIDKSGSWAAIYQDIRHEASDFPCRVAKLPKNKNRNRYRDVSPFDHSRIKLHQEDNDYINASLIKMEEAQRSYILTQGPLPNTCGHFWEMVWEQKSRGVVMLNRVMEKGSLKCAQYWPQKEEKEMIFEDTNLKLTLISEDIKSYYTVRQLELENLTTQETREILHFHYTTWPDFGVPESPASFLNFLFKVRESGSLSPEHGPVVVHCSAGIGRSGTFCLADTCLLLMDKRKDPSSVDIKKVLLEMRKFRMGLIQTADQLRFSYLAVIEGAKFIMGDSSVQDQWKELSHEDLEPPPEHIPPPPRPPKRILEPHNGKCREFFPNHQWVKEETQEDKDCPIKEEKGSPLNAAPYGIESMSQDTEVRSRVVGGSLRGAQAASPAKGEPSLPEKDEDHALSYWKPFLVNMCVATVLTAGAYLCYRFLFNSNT
The experiment is described as follows: Inhibition of recombinant GST-tagged PTP1B catalytic domain (1 to 321 residues) (unknown origin) expressed in Escherichia coli BL21(DE3) using pNPP as substrate after 30 mins by spectrophotometer. The method, boiled down: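 Assay at 37 °C, pH 7.5, in 10 mM Tris-HCl, 25 mM NaCl, 1 mM EDTA and 2 mM DTT, with 4 mM pNPP and 60 nM PTP1B. Inhibitor was added from DMSO at final 100 to 0.01 µM, and the reaction was started with enzyme. After 30 min it was stopped with 1 N NaOH and read at 405 nm. IC50 came from a sigmoidal fit of relative activity versus concentration.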

For experiment [2], the species on record is Homo sapiens. The experiment is described as follows: Selectivity ratio of IC50 for TCPTP (unknown origin) to IC50 for recombinant GST-tagged PTP1B catalytic domain (1 to 321 residues) (unknown origin).
The target of experiment [3] is T2, Tyrosine-protein phosphatase non-receptor type 2 (Homo sapiens, UniProt P17706).
T2 sequence (P17706 whole entry): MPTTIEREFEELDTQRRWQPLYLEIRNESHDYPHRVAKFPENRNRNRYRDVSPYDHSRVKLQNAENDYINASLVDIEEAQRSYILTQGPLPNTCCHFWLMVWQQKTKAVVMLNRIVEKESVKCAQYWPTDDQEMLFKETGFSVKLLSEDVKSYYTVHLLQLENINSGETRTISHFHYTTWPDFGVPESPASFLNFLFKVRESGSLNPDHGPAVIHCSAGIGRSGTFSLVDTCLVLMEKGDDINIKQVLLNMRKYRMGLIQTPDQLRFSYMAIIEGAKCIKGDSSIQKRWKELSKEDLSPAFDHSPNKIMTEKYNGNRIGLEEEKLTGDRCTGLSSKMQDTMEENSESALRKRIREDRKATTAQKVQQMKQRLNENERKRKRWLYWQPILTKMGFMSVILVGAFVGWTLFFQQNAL
The experiment is described as follows: Inhibition of TCPTP (unknown origin) using pNPP as substrate after 30 mins by spectrophotometer.

Experiment [4] deals with T3, Tyrosine-protein phosphatase non-receptor type 1 (Homo sapiens) (UniProt P18031).
T3 sequence (whole entry): T1 sequence (P18031 whole entry)
As to the kind of experiment: Competitive inhibition of recombinant GST-tagged PTP1B catalytic domain (1 to 321 residues) (unknown origin) expressed in Escherichia coli BL21(DE3) at 1 to 8 uM using varying levels of pNPP as substrate after 30 mins by spectrophotometric method. In short, it runs like this:
(§1)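 PTP1B-catalysed pNPP hydrolysis read by absorbance of p-nitrophenol at 405 nm, run with pNPP at 0.5, 1.0, 2.0, 4.0 and 8.0 mM, with and without inhibitor. Inhibition mode was assigned from double-reciprocal (1/v) plots.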

The target in experiment [5] is T3, Tyrosine-protein phosphatase non-receptor type 1 (Homo sapiens). The experiment is described as follows: Inhibition of recombinant GST-tagged PTP1B catalytic domain (1 to 321 residues) (unknown origin) expressed in Escherichia coli BL21(DE3) at 1 mM using pNPP as substrate after 30 mins by spectrophotometric method relative to control. In short, it runs like this: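 PTP1B (60 nM) reacted with 4 mM pNPP at 37 °C and pH 7.5 in 10 mM Tris-HCl, 25 mM NaCl, 1 mM EDTA, 2 mM DTT. The compound was added from DMSO at 1% v/v. The reaction was started with enzyme and stopped with 1 N NaOH after 30 min. p-Nitrophenol was read at 405 nm, and activity was taken relative to control.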

For experiment [6] the target is unchanged. As to the kind of experiment: Competitive inhibition of recombinant GST-tagged PTP1B catalytic domain (1 to 321 residues) (unknown origin) expressed in Escherichia coli BL21(DE3) at 1 to 4 uM using varying levels of pNPP as substrate after 30 mins by spectrophotometric method. In short, it runs like this:
as §1

Experiment [7] deals with T4, Tyrosine-protein phosphatase non-receptor type 1 (Mus musculus) (UniProt P35821).
T4 sequence (whole entry): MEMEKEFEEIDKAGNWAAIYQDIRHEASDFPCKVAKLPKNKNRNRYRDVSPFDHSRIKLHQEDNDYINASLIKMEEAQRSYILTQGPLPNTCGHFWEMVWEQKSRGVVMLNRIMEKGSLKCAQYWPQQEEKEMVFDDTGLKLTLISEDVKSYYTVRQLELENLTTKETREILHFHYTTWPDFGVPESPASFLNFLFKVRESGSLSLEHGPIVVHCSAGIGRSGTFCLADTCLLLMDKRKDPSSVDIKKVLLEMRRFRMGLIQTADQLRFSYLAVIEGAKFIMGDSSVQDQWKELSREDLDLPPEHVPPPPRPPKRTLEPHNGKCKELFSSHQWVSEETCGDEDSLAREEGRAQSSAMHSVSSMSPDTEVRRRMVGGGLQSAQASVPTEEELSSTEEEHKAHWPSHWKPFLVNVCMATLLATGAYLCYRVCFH
As to the kind of experiment: Inhibition of PTP1B in mouse C2C12 cells assessed as increase in insulin stimulated AKT phosphorylation at 2 uM preincubated for 1 hr followed by 100 nM insulin addition measured after 30 mins by immunoblot method. In kind it is cell-based. The method, boiled down:
(§2)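 C2C12 myoblasts were grown in DMEM with 10% fetal calf serum and differentiated to myotubes in 10% horse serum. Myotubes were serum-starved 24 h, then given inhibitor at 0.5–4 µM in serum-free DMEM and stimulated with 100 nM insulin for 30 min at 37 °C. RIPA lysates (10 µg protein) were immunoblotted for phospho-proteins, detected by ECL and quantified by densitometry.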

Experiment [8] concerns the target T4, Tyrosine-protein phosphatase non-receptor type 1 (Mus musculus). As to the kind of experiment: Inhibition of PTP1B in mouse C2C12 cells assessed as increase in insulin stimulated IRS-1 phosphorylation at 2 uM preincubated for 1 hr followed by 100 nM insulin addition measured after 30 mins by immunoblot method. The format is cell-based. In short, it runs like this: as §2
A general note: In western blotting, separated proteins are transferred to a membrane and probed.

Experiment [9] has the same target. The experiment is described as follows: Inhibition of PTP1B in mouse C2C12 cells assessed as increase in insulin stimulated IRbeta phosphorylation at 2 uM preincubated for 1 hr followed by 100 nM insulin addition measured after 30 mins by immunoblot method. The format is cell-based. In short, it runs like this: as §2

The structures appear in SMILES notation. Activity calls are given as the source filed them. The calls are words filed in the database; no cut-off is given here.

For `COCCc1ccc(Oc2ccc(OC(=O)CSc3nnc(-c4ccc(O)c(O)c4)o3)cc2)cc1`, the IC50 in experiment [1] came to 22.8 µM. Take `CCOc1ccc(OC(=O)CSc2nnc(-c3ccc(O)c(O)c3)o2)cc1`: the IC50 in experiment [1] worked out at 7.94 µM. As to `O=C(CSc1nnc(-c2ccc(O)c(O)c2)o1)Oc1ccccc1`, the IC50 in [1] was determined as 8.09 µM. The same measure, in the same setting: the value for `Cc1ccc(OC(=O)CSc2nnc(-c3ccc(O)c(O)c3)o2)cc1` was 4.74 µM. `CC(C)c1ccc(Oc2ccc(-c3cnc(-c4ccc(O)c(O)c4)o3)cc2)cc1`: in experiment [1], the IC50 came out at 7.44 µM.

Consider `CC(C)c1ccc(Oc2ccc(OC(=O)CSc3nnc(-c4ccc(O)c(O)c4)o3)cc2)cc1`, for which the IC50 in experiment [1] is 11 µM. Turning to `O=C(CSc1nnc(-c2ccc(O)c(O)c2)o1)Oc1ccc(C(F)(F)F)cc1`, in [1], the IC50 was determined as 21.4 µM.

On to `CCOc1ccc(Oc2ccc(OC(=O)CSc3nnc(-c4ccc(O)c(O)c4)o3)cc2)cc1`, for which the 50% inhibitory concentration (IC50) in [1] was determined as 17 µM. For `O=C(CSc1nnc(-c2ccc(O)c(O)c2)o1)c1ccccc1`, in experiment [1], the IC50 is 15.5 µM.

In the case of `CCOc1ccc(Oc2ccc(-c3cnc(-c4ccc(O)c(O)c4)o3)cc2)cc1`, in experiment [1], the IC50 worked out at 20.8 µM. For the molecule `Oc1ccc(-c2ncc(-c3ccc(Oc4ccccc4)cc3)o2)cc1O`, the IC50 in [1] came out at 2.63 µM. For the molecule `COc1ccc(Oc2ccc(-c3cnc(-c4ccc(O)c(O)c4)o3)cc2)cc1`, the half-inhibitory concentration (IC50) in experiment [1] worked out at 6.92 µM. Regarding `Oc1ccc(-c2ncc(-c3ccc(Oc4ccc(-c5ccccc5)cc4)cc3)o2)cc1O`, the IC50 in experiment [1] stood at 6.25 µM; in [3], 5.01 µM. The Ratio IC50 in experiment [2] turned out to be 0.8. `Cc1ccc(Oc2ccc(-c3cnc(-c4ccc(O)c(O)c4)o3)cc2)cc1`: the IC50 in experiment [1] is 0.807 µM. In experiment [4], the inhibition entry was “Active”. As for `O=C(CSc1nnc(-c2ccc(O)c(O)c2)o1)Oc1ccc(Br)cc1`, the IC50 in experiment [1] amounted to 115 µM. Turning to `O=C(CSc1nnc(-c2ccc(O)c(O)c2)o1)Oc1ccc(Oc2ccc(OCc3ccccc3)cc2)cc1`, the IC50 in experiment [1] is 21.4 µM.

On to `COCCc1ccc(Oc2ccc(-c3cnc(-c4ccc(O)c(O)c4)o3)cc2)cc1`, for which the IC50 in experiment [1] was 19.1 µM. As for `O=Cc1ccc(O)c(O)c1`, the inhibition in experiment [5] is 29%.

On to `CC(C)(C)c1ccc(Oc2ccc(OC(=O)CSc3nnc(-c4ccc(O)c(O)c4)o3)cc2)cc1`, for which the IC50 in experiment [1] was found to be 10.5 µM. Same read-out and setting: the value for `COC(=O)CSc1nnc(-c2ccc(O)c(O)c2)o1` was 35.6 µM; that for `O=C(CSc1nnc(-c2ccc(O)c(O)c2)o1)Oc1ccc(Oc2ccccc2)cc1` was 9.33 µM; that for `CCC(C)(C)c1ccc(Oc2ccc(-c3cnc(-c4ccc(O)c(O)c4)o3)cc2)cc1` was 3.6 µM. In the case of `Oc1ccc(-c2nnc(SCc3ccccc3)o2)cc1O`, the IC50 in [1] stood at 31.6 µM. Turning to `CC(C)(C)c1ccc(Oc2ccc(-c3cnc(-c4ccc(O)c(O)c4)o3)cc2)cc1`, the inhibition entry in [6], in [7], in experiment [8] and in experiment [9] was “Active” in each case. The IC50 in [1] amounted to 0.487 µM; in experiment [3], 13.3 µM. Also, the Ratio IC50 in experiment [2] turned out to be 27.3. With `COc1ccc(OC(=O)CSc2nnc(-c3ccc(O)c(O)c3)o2)cc1`, the IC50 in [1] was 6.02 µM; in experiment [3] it was greater than 100 µM. In addition, in experiment [2], the Ratio IC50 is greater than 16.6.

`Cc1ccc(Oc2ccc(C(=O)CSc3nnc(-c4ccc(O)c(O)c4)o3)cc2)cc1`: the IC50 is 3.89 µM in [1] and 8.73 µM in [3]. Also, the Ratio IC50 in experiment [2] was determined as 2.24. For `O=C(CSc1nnc(-c2ccc(O)c(O)c2)o1)Oc1ccc(OCc2ccccc2)cc1`, in [1], the IC50 worked out at 7.79 µM.

As usually defined, the IC50 is the concentration needed to halve the response being measured. Broadly, the inhibition is how much of the control response was suppressed.
